CFTR F508del cor – correctors of CFTR F508del function in bronchial epithelial cells; CFBE cells, YFP halide quenching; stimulated with forskolin plus potentiator P3; % fluorescence drop versus neutral controls; activity (quench increase), % at 7.58 µM; AID 720511; 350,000 compounds, 0.36% hits;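 active = mean added fluorescence quench of at least 8% versus neutral control, with both replicates also reaching 8%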;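 also: cells transiently co-express mutant CFTR-F508del with the halide-sensitive YFP; corrector assay measuring rescue of mutant channel to the surface after 24 h compound exposure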
E-sel inducer – E-selectin induction on HUVECs | 260,000 compounds, 0.37% hits | P16581 | AID 686992 | HUVEC E-selectin immunofluorescence imaging; normalized: neutral wells 0, TNF-alpha wells 100 | activation, % at 7.58 µM;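 active = mean E-selectin-positive cell signal at least 10% of the positive control, reached in at least 60% of replicates, without over 20% cell loss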
Target sequence (P16581 whole entry, looked up): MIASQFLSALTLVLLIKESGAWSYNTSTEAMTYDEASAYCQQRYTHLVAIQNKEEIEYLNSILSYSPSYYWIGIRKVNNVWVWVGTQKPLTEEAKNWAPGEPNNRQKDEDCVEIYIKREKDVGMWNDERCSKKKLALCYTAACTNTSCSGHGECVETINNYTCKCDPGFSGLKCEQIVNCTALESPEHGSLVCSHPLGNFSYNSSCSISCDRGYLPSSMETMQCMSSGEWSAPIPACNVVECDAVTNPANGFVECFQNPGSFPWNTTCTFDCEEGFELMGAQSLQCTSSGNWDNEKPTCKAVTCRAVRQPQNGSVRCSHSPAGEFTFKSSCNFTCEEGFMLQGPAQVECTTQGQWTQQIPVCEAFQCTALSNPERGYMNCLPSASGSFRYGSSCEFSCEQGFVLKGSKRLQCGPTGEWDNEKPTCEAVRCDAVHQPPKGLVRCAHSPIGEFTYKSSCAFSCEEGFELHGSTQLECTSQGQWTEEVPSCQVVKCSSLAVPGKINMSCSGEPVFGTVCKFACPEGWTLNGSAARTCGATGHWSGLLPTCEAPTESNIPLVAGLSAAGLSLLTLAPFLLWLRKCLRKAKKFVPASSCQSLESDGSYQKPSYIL
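System: HUVEC, human umbilical vein endothelial cells; quantity: 3,000 cells/well; buffer or medium: EGM-2 medium, gelatin-coated wells; dosing: single-point compound dose; detection: immunofluorescence imaging; evaluation: % PE-positive cells; benchmarks: TNF-alpha, DMSO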
ERAP1 HTS inh – inhibitors of human ERAP1 aminopeptidase. Q9NZ08. recombinant ERAP1, Leu-AMC fluorescence, 60 min. inhibition, % at 10.7 µM. 340,000 compounds, 0.15% hits;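 active = mean replicate inhibition of at least 30%, or all replicates individually reaching that 30% level; inactive = mean below 30% and not every replicate reaching it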;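 also: 0% = neutral control wells and 100% = L-leucinethiol positive control wells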
DENV2 CPE rescue – DENV2-induced cell death inhibition; DENV2-infected cells, cytopathic effect rescue, plate reader; CPE inhibition, % at 9.99 µM; 350,000 compounds, 1.7% hits; in the data active = CPE inhibition above about 20%, passing the limit was not always enough; tested in BHK-21 cells;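 also: 0% = median of neutral control wells and 100% = median of positive control wells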
FGF22 binding – FGF22 (human) thermal shift binding; Q9HCT0; recombinant FGF22 thermal shift, SYPRO orange fluorescence; percent of sucrose octasulfate shift, DMSO zero; activity (Tm shift, normalised), % at 9.99 µM; 340,000 compounds, 1.5% hits; AID 651658;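 active = mean Tm shift, scaled 0 neutral to 100 positive control, at about 1.3% or above, every replicate too, limit read from the data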
The depositor's hits bear a star; ? = inconclusive; . = no result shown. Rows were chosen to be rich in hits. Some 3.7% of all compounds tested hit in one or more screens of this group.

SMILES | CFTR F508del cor | E-sel inducer | ERAP1 HTS inh | DENV2 CPE rescue | FGF22 binding
C[C@@H]1CN([C@H](C)CO)C(=O)c2cc(C3=CCCCC3)cnc2O[C@H]1CN(C)C(=O)C1CCOCC1 | 0 | 0 | 1 | -4 | 0
CC1CN(CCOCCSc2ccccc2)CC(C)O1 (stereo unspecified) | 4 | . | -2 | 6 | 43*
Cc1ccc(S(=O)(=O)Nc2cccc3c2O[C@@H](CN(C)Cc2ccc(C(=O)Nc4ccccc4N)cc2)[C@H](C)CN([C@@H](C)CO)C3=O)cc1 | -1 | 0 | . | -9 | 0
O=C(Cc1ccccc1)N1CC(=O)N2[C@@H](CO)[C@H](c3ccc(C#Cc4ccccc4)cc3)[C@@H]2C1 | 4 | 0 | -2 | 24* | .
Cc1cnc(NC(=O)CCc2ccccc2)s1 | 8.9* | . | 1 | 4 | 0
CCOC(=O)C1=C[C@@H](CC)N(S(=O)(=O)c2ccc([N+](=O)[O-])cc2)[C@H]1c1ccccc1 | 2 | -2 | 5 | 42* | 0
CC(C)N(Cc1cn(C)nc1-c1cccc(Cl)c1)Cc1nccn1C | -2 | -1 | -2 | 2 | 43*
COc1ccc(-n2cnc3cc(C(=O)NCCN4CCOCC4)ccc32)cc1 | -1 | . | 1 | 4 | 44*
COc1ccccc1N1CCN(/N=C/C=C\c2ccccc2[N+](=O)[O-])CC1 | 15* | 1 | -2 | 2 | .
CCC[n+]1c(C)sc2c(OC)ccc(OC)c21 | -3 | 0 | 52* | -1 | 43*
O=C1CCC(=O)N(O)CCCCCNC(=O)CCC(=O)N(O)CCCCNC(=O)CCC(=O)N(O)CCCCCN1 | -3 | . | -1 | 87* | 0
Oc1cc2c(cc1O)C(c1ccccc1)CNCC2 (stereo unspecified) | 9.5* | 0 | 1 | 52* | -1
CCCCCC(=O)N1C[C@@H](n2cc(COC(=O)c3ccccc3)nn2)[C@H](O)C[C@@H]1c1ccc(Cl)cc1 | 0 | 0 | 5 | 9 | 0
O=C(O)c1ccc(N=Nc2c(O)[nH]c3ccc(Br)cc23)cc1 | 1 | -2 | 0 | -3 | 0
COc1ccc(Cc2c(-c3ccco3)nc3c(C)cc(Br)cn23)c(C)c1 | -4 | . | 0 | 23* | 0
CO[C@H]1CN(C)C(=O)c2cc(NC(=O)C3CCC3)ccc2OC[C@@H](C)N(Cc2ccncc2)C[C@@H]1C | 0 | 0 | . | 52* | -1
C[C@H](CO)N1C[C@H](C)[C@H](CN(C)S(=O)(=O)c2ccccc2)OCc2cn(nn2)CCCC1=O | 0 | 0 | . | . | .
COc1ccc(C(CNC(=O)/C=C/c2c(Cl)nc3ccccn23)N(C)C)cc1 (stereo unspecified) | 0 | 1 | 0 | 0 | 0
CCNC(=O)C[C@H]1CC[C@H]2[C@H](COc3ccc(NC(=O)c4ccccc4Cl)cc3C(=O)N2C)O1 | 2 | 0 | . | 15 | 0
CCOC(=O)C1=CCN(S(=O)(=O)c2ccc(Cl)cc2)C1c1cccc(Cl)c1 (stereo unspecified) | -6 | 0 | -1 | -1 | 0
Cc1cccc(OCCSc2nc3ccccc3n2CC(=O)O)c1 | -2 | . | 5 | -1 | 0
Cc1ccc(S(=O)(=O)N(C)[C@H]2C[C@H]3c4cc(-c5ccc6c(c5)OCO6)ccc4CCN3C[C@H]2[C@H](C)O)cc1 | -1 | 1 | -4 | 32* | 0
C[C@H]1CCCCO[C@H](CN(C)S(=O)(=O)c2cccs2)[C@@H](C)CN([C@@H](C)CO)C(=O)c2cc(NS(=O)(=O)c3ccc(Cl)cc3)ccc2O1 | 2 | . | -1 | -12 | -1
CNC[C@@H]1OCCCC[C@@H](C)Oc2ccc(NC(=O)CCC(F)(F)F)cc2C(=O)N([C@@H](C)CO)C[C@H]1C | -2 | 0 | -1 | ? | 0
Cc1nn(-c2ccccc2)c(C)c1/C=N/n1c(-c2ccc(Cl)cc2)n[nH]c1=S | . | . | 12 | 0 | 0
O=C(C1CCCCC1)N1C[C@@H]2[C@H](c3ccccc31)[C@H](CO)N2Cc1ccccc1Cl | 0 | -1 | 4 | -9 | 0

From PubChem BioAssay
